Measurements published in publication PMC7339641 (Molecular imaging and biology, 2018).

How the values were obtained:
[1] = system: HER3; settings: human, in vivo; cited from earlier work
[2] = system: MDA-MB-453 cells; test: Fluorescent microscopy of peptide binding, MDA-MB-453; format: cell-based, human; settings: fixed cells, peptide 250 nM, 1 h room temperature, neutravidin-AlexaFluor488
Summary of the method: (§1)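 Cells fixed in 10 % formalin and dried onto slides overnight. Rehydrated in TBS, then blocked with 2 % BSA in TBS for 1 h. Biotinylated test peptide at 250 nM in 0.1 % TBST for 1 h at room temperature, then 3× washes with 0.1 % TBST. Neutravidin-AlexaFluor488 for 1 h at room temperature. Mounted in DAPI-containing medium and imaged on an inverted microscope.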

[3] = system: HCC-1954 cells; test: Fluorescent microscopy of peptide binding, HCC-1954; format: cell-based; settings: fixed cells, peptide 250 nM, 1 h room temperature, neutravidin-AlexaFluor488
Summary of the method: as §1

Row | Molecule | specific accumulation measured by tumor-to-blood ratio [1] | binding by fluorescent microscopy, MDA-MB-453 [2] | binding by fluorescent microscopy, HCC-1954 [3]
1 | ^64Cu-labeled DOTA-conjugated patritumab: 64Cu-labeled DOTA conjugate of the anti-HER3 antibody patritumab | approximately 1 | – | –
2 | CC(C)C[C@@H]1NC(=O)[C@@H](NC(=O)CNC(=O)CNC(=O)CNC(=O)CCCC[C@@H]2SC[C@@H]3NC(=O)N[C@@H]32)CSSC[C@@H](C(=O)O)NC(=O)[C@H](CO)NC(=O)[C@H](CCCNC(=N)N)NC(=O)[C@H](Cc2ccccc2)NC(=O)[C@H](CCCCN)NC(=O)[C@H]([C@@H](C)O)NC(=O)[C@@H]2CCCN2C1=O [biotinylated-HER3P1] | – | high binding | almost no visualization
